Reference: ChEMBL document CHEMBL4689842, “EUbOPEN Chemogenomics Library wave 1” (2021)

System: Fibroblast
Assay: Multiplex assay against human fibroblast
Type: toxicity, cell-based
Summary of the method: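 Per cents of healthy-nucleus cells form the tubulin, mitochondrial-mass and membrane-permeability phenotype values. Live cells were stained at seeding with Hoechst33342, BioTracker Green Microtubule Cytoskeleton Dye, MitoTracker Red and Annexin V Alexa Fluor 680. After compound addition they were imaged on a CQ1 microscope at 37°C and 5% CO2, and CellPathfinder machine-learning gating split them into Hoechst high-intensity objects or normal cells, normal cells into healthy, pyknosed or fragmented nuclei, and pyknosed cells into mitotic or apoptotic.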

[1] = 12 h, 1 µM, compound concentration 1 uM, replicate 1
[2] = 12 h, 1 µM, compound concentration 1 uM, replicate 2
[3] = 12 h, 10 µM, compound concentration 10 uM, replicate 1
[4] = 12 h, 10 µM, compound concentration 10 uM, replicate 2
[5] = 24 h, 1 µM, compound concentration 1 uM, replicate 1
[6] = 24 h, 1 µM, compound concentration 1 uM, replicate 2
[7] = 24 h, 10 µM, compound concentration 10 uM, replicate 1
[8] = 24 h, 10 µM, compound concentration 10 uM, replicate 2
[9] = 48 h, 1 µM, compound concentration 1 uM, replicate 1
[10] = 48 h, 1 µM, compound concentration 1 uM, replicate 2
[11] = 48 h, 10 µM, compound concentration 10 uM, replicate 1
[12] = 48 h, 10 µM, compound concentration 10 uM, replicate 2

## CN(C)C(=O)/C(C#N)=C/c1ccc(-c2nc3cnc4[nH]ccc4c3n2C2CCCCC2)o1
[1]
  Population Apoptotic (%): 67%
  Population Fragmented Nuclei (%): 27%
  Population Healthy Nuclei (%): 43%
  Population Hoechst High Intensity Objects (%): 19%
  Population Membrane Permeable-Phenotype (%): 26%
  Population Mitochondria Different-Phenotype (%): 17%
  Population Mitotic Cells (%): 32%
  Population Normal (%): 80%
  Population Pyknosed Nuclei (%): 29%
  Population Tubulin-Different-Phenotype (%): 36%
  Total Cell Count: 131
[2]
  Population Apoptotic (%): 57%
  Population Fragmented Nuclei (%): 4%
  Population Healthy Nuclei (%): 87%
  Population Hoechst High Intensity Objects (%): 2%
  Population Membrane Permeable-Phenotype (%): 2%
  Population Mitochondria Different-Phenotype (%): 6%
  Population Mitotic Cells (%): 42%
  Population Normal (%): 97%
  Population Pyknosed Nuclei (%): 7%
  Population Tubulin-Different-Phenotype (%): 24%
  Total Cell Count: 75
[3]
  Population Apoptotic (%): 51%
  Population Fragmented Nuclei (%): 28%
  Population Healthy Nuclei (%): 38%
  Population Hoechst High Intensity Objects (%): 61%
  Population Membrane Permeable-Phenotype (%): 22%
  Population Mitochondria Different-Phenotype (%): 11%
  Population Mitotic Cells (%): 48%
  Population Normal (%): 38%
  Population Pyknosed Nuclei (%): 32%
  Population Tubulin-Different-Phenotype (%): 65%
  Total Cell Count: 515
[4]
  Population Apoptotic (%): 18%
  Population Fragmented Nuclei (%): 20%
  Population Healthy Nuclei (%): 62%
  Population Hoechst High Intensity Objects (%): 54%
  Population Membrane Permeable-Phenotype (%): 13%
  Population Mitochondria Different-Phenotype (%): 63%
  Population Mitotic Cells (%): 81%
  Population Normal (%): 45%
  Population Pyknosed Nuclei (%): 17%
  Population Tubulin-Different-Phenotype (%): 70%
  Total Cell Count: 91
[5]
  Population Apoptotic (%): 43%
  Population Fragmented Nuclei (%): 34%
  Population Healthy Nuclei (%): 46%
  Population Hoechst High Intensity Objects (%): 14%
  Population Membrane Permeable-Phenotype (%): 33%
  Population Mitochondria Different-Phenotype (%): 5%
  Population Mitotic Cells (%): 56%
  Population Normal (%): 85%
  Population Pyknosed Nuclei (%): 19%
  Population Tubulin-Different-Phenotype (%): 41%
  Total Cell Count: 141
[6]
  Population Apoptotic (%): 54%
  Population Fragmented Nuclei (%): 5%
  Population Healthy Nuclei (%): 84%
  Population Hoechst High Intensity Objects (%): 4%
  Population Membrane Permeable-Phenotype (%): 2%
  Population Mitochondria Different-Phenotype (%): 10%
  Population Mitotic Cells (%): 45%
  Population Normal (%): 95%
  Population Pyknosed Nuclei (%): 9%
  Population Tubulin-Different-Phenotype (%): 36%
  Total Cell Count: 81
[7]
  Population Apoptotic (%): 35%
  Population Fragmented Nuclei (%): 27%
  Population Healthy Nuclei (%): 25%
  Population Hoechst High Intensity Objects (%): 61%
  Population Membrane Permeable-Phenotype (%): 28%
  Population Mitochondria Different-Phenotype (%): 18%
  Population Mitotic Cells (%): 64%
  Population Normal (%): 38%
  Population Pyknosed Nuclei (%): 47%
  Population Tubulin-Different-Phenotype (%): 64%
  Total Cell Count: 606
[8]
  Population Apoptotic (%): 44%
  Population Fragmented Nuclei (%): 28%
  Population Healthy Nuclei (%): 53%
  Population Hoechst High Intensity Objects (%): 54%
  Population Membrane Permeable-Phenotype (%): 12%
  Population Mitochondria Different-Phenotype (%): 49%
  Population Mitotic Cells (%): 55%
  Population Normal (%): 45%
  Population Pyknosed Nuclei (%): 17%
  Population Tubulin-Different-Phenotype (%): 45%
  Total Cell Count: 125
[9]
  Population Apoptotic (%): 52%
  Population Fragmented Nuclei (%): 33%
  Population Healthy Nuclei (%): 37%
  Population Hoechst High Intensity Objects (%): 15%
  Population Membrane Permeable-Phenotype (%): 24%
  Population Mitochondria Different-Phenotype (%): 8%
  Population Mitotic Cells (%): 47%
  Population Normal (%): 84%
  Population Pyknosed Nuclei (%): 29%
  Population Tubulin-Different-Phenotype (%): 46%
  Total Cell Count: 143
[10]
  Population Apoptotic (%): 100%
  Population Fragmented Nuclei (%): 24%
  Population Healthy Nuclei (%): 72%
  Population Hoechst High Intensity Objects (%): 10%
  Population Membrane Permeable-Phenotype (%): 14%
  Population Mitochondria Different-Phenotype (%): 5%
  Population Mitotic Cells (%): 0%
  Population Normal (%): 89%
  Population Pyknosed Nuclei (%): 2%
  Population Tubulin-Different-Phenotype (%): 24%
  Total Cell Count: 119
[11]
  Population Apoptotic (%): 37%
  Population Fragmented Nuclei (%): 28%
  Population Healthy Nuclei (%): 28%
  Population Hoechst High Intensity Objects (%): 62%
  Population Membrane Permeable-Phenotype (%): 30%
  Population Mitochondria Different-Phenotype (%): 11%
  Population Mitotic Cells (%): 62%
  Population Normal (%): 37%
  Population Pyknosed Nuclei (%): 42%
  Population Tubulin-Different-Phenotype (%): 57%
  Total Cell Count: 650
[12]
  Population Apoptotic (%): 57%
  Population Fragmented Nuclei (%): 31%
  Population Healthy Nuclei (%): 57%
  Population Hoechst High Intensity Objects (%): 43%
  Population Membrane Permeable-Phenotype (%): 9%
  Population Mitochondria Different-Phenotype (%): 9%
  Population Mitotic Cells (%): 42%
  Population Normal (%): 56%
  Population Pyknosed Nuclei (%): 11%
  Population Tubulin-Different-Phenotype (%): 62%
  Total Cell Count: 307
